Square brackets hold non-standard residues; d marks the D form. Peptide text beside a SMILES is read from it. hPhe = N[C@@H](CCc1ccccc1)C(=O)O; Nle = CCCC[C@H](N)C(=O)O; Dap = NC[C@H](N)C(=O)O
Columns and labels:
Melanocortin receptor 5 = Melanocortin receptor 5 (Mus musculus, UniProt P41149); test: Inverse agonist activity at mouse MC5R expressed in HEK293 cells incubated for 2 hrs by AlphaScreen cAMP assay; type: functional, cell-based
Summary of the method: (§1)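 In the mouse MC5R HEK293 stable line, cells in IBMX-containing stimulation buffer with anti-cAMP acceptor beads were exposed to compound at up to 100 μM for 2 h at room temperature in the dark. Donor beads/biotinylated cAMP were then added for 2 h before AlphaScreen reading. Signal was normalized to basal response to give a percent difference from basal. Duplicate wells, ≥3 independent experiments.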

[1] = target: Melanocyte-stimulating hormone receptor (Mus musculus) (UniProt Q01727); test: Agonist activity at mouse MC1R expressed in HEK293 cells at 100 uM incubated for 2 hrs by AlphaScreen cAMP assay relative to NDP-MSH; type: functional, cell-based
Summary of the method: (§2)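 HEK293 cells stably expressing mouse MC1R, about 90% confluent, were detached with Versene and suspended at 10,000 cells/μL in stimulation buffer (HBSS, 0.5 mM IBMX, 5 mM HEPES, 0.1% BSA, pH 7.4) with anti-cAMP acceptor beads. Compound was added for 2 h at room temperature in the dark, then donor beads/biotinylated cAMP in lysis buffer for 2 h, followed by AlphaScreen read. Doses went up to 100 μM in duplicate wells, ≥3 experiments. EC50 came from nonlinear regression, with efficacy as a percent of NDP-MSH.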

Melanocortin receptor 3 = Melanocortin receptor 3 (Mus musculus, UniProt P33033); test: Antagonist activity at mouse MC3R expressed in HEK293 cells assessed as reduction in NDP-MSH-induced response incubated for 2 hrs by AlphaScreen cAMP assay based Schild analysis; type: functional, cell-based; details: read-out: pA2 (converted)
[2] = target: Melanocortin receptor 4 (Mus musculus) (UniProt P56450); test: Agonist activity at mouse MC4R expressed in HEK293 cells at 100 uM incubated for 2 hrs by AlphaScreen cAMP assay relative to untreated control; type: functional, cell-based
[3] = target: Melanocortin receptor 3 (Mus musculus) (UniProt P33033); test: Agonist activity at mouse MC3R expressed in HEK293 cells at 100 uM incubated for 2 hrs by AlphaScreen cAMP assay relative to untreated control; type: functional, cell-based
[4] = target: Melanocyte-stimulating hormone receptor (Mus musculus, UniProt Q01727); test: Agonist activity at mouse MC1R expressed in HEK293 cells incubated for 2 hrs by AlphaScreen cAMP assay; type: functional, cell-based; summary of the method: as §2
Mus musculus = organism: Mus musculus; test: Selectivity index, ratio of pA2 for antagonist activity at mouse MC3R expressed in HEK293 cells to pA2 for antagonist activity at mouse MC4R expressed in HEK293 cells; type: cell-based
[5] = target: Melanocortin receptor 5 (Mus musculus) (UniProt P41149); test: Inverse agonist activity at mouse MC5R expressed in HEK293 cells at 100 uM incubated for 2 hrs by AlphaScreen cAMP assay; type: functional, cell-based; summary of the method: as §1
Melanocortin receptor 4 = Melanocortin receptor 4 (Mus musculus, UniProt P56450); test: Antagonist activity at mouse MC4R expressed in HEK293 cells assessed as reduction in NDP-MSH-induced response incubated for 2 hrs by AlphaScreen cAMP assay based Schild analysis; type: functional, cell-based; details: read-out: pA2 (converted)
[6] = target: Melanocyte-stimulating hormone receptor (Mus musculus) (UniProt Q01727); test: Agonist activity at mouse MC1R expressed in HEK293 cells incubated for 2 hrs by AlphaScreen cAMP assay relative to NDP-MSH; type: functional, cell-based; summary of the method: as §2
[7] = target: Melanocortin receptor 4 (Mus musculus) (UniProt P56450); test: Potency index, ratio of pA2 for test compound to pA2 for AGRP for antagonist activity at mouse MC4R expressed in HEK293 cells assessed as reduction in NDP-MSH-induced response incubated for 2 hrs by AlphaScreen cAMP assay based Schild analysis; type: functional, cell-based

Sequence of Melanocyte-stimulating hormone receptor (Q01727 whole entry): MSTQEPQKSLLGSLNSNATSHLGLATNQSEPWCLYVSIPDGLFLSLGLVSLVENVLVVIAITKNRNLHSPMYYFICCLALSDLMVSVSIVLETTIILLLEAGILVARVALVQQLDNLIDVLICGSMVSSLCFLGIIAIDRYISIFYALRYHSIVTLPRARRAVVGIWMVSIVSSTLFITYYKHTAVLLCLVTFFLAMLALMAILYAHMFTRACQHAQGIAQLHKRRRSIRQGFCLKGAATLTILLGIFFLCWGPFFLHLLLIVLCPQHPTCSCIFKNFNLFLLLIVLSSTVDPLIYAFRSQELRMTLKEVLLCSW
Sequence of Melanocyte-stimulating hormone receptor (Mus musculus) (Q01727 whole entry, looked up): as the sequence (Q01727 whole entry) above
Sequence of Melanocortin receptor 5 (P41149 whole entry): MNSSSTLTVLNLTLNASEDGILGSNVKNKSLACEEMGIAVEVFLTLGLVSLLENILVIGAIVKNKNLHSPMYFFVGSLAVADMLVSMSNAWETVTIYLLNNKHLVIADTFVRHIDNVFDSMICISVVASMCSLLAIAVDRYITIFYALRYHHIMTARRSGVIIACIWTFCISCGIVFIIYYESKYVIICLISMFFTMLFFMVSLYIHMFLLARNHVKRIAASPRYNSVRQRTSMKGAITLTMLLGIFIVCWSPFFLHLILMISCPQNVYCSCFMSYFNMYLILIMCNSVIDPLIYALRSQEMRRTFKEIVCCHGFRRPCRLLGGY
Sequence of Melanocortin receptor 5 (Mus musculus) (P41149 whole entry): as above
Sequence of Melanocortin receptor 3 (Mus musculus) (P33033 whole entry): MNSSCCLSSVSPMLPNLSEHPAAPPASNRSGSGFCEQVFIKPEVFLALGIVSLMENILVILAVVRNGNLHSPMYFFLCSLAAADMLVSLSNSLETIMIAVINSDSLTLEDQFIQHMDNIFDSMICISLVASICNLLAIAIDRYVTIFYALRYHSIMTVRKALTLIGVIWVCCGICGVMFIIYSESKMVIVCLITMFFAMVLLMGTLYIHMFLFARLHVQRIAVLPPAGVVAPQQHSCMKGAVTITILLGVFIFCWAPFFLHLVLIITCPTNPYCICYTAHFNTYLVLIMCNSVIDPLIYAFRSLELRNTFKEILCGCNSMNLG
Sequence of Melanocortin receptor 3 (P33033 whole entry): as above
Sequence of Melanocortin receptor 4 (Mus musculus) (P56450 whole entry): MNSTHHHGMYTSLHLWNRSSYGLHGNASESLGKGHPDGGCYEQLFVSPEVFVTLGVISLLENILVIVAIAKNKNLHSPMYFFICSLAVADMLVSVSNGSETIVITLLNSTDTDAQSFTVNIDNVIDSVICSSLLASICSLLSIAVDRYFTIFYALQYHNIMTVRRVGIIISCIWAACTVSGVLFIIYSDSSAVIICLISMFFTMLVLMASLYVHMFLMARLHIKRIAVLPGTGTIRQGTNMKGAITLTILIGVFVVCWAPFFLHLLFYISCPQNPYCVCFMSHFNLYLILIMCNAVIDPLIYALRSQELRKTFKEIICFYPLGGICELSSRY
Sequence of Melanocortin receptor 4 (P56450 whole entry): as above

Structure (SMILES)	EC50 (Melanocortin receptor 5)	Activity [1]	Kb (Melanocortin receptor 3)	Activity [2]	Activity [3]	EC50 [4]	Ratio (Mus musculus)	Activity [5]	Kb (Melanocortin receptor 4)	Activity [6]	Ratio [7]
N=C(N)NCCC[C@@H]1NC(=O)[C@H](Cc2ccccc2)NC(=O)[C@H](Cc2ccccc2)NC(=O)[C@H](CCCNC(=N)N)NC(=O)[C@@H]2CCCN2C(=O)[C@H]2CCCN2C(=O)[C@H](Cc2ccccc2)NC(=O)[C@H](CO)NC1=O	> 100000 nM	< 20%	79.4 nM	< 20%	< 20%	> 100000 nM	79	< 20%	1 nM	–	–
CCCC[C@@H]1NC(=O)[C@H](C)NC(=O)[C@H](CN)NC(=O)[C@H](Cc2ccccc2)NC(=O)[C@H](Cc2ccccc2)NC(=O)[C@H](CCCNC(=N)N)NC(=O)[C@@H]2CCCN2C(=O)[C@H]2CCCN2C1=O	> 100000 nM	–	79.4 nM	< 20%	< 20%	190 nM	79	< 20%	1 nM	–	–
N=C(N)NCCC[C@@H]1NC(=O)[C@@H]2CCCN2C(=O)[C@H]2CCCN2C(=O)[C@H](Cc2ccccc2)NC(=O)[C@H](CO)NC(=O)[C@H](CN)NC(=O)[C@H](Cc2ccccc2)NC(=O)[C@H](Cc2ccccc2)NC1=O	> 100000 nM	–	158 nM	< 20%	< 20%	600 nM	170	< 20%	0.794 nM	85%	–
C[C@@H]1NC(=O)[C@H](CN)NC(=O)[C@H](CCc2ccccc2)NC(=O)[C@H](Cc2ccccc2)NC(=O)[C@H](CCCNC(=N)N)NC(=O)[C@@H]2CCCN2C(=O)[C@H]2CCCN2C(=O)[C@H](Cc2ccccc2)NC1=O	> 100000 nM	–	79.4 nM	< 20%	< 20%	560 nM	100	< 20%	0.794 nM	70%	–
CCCC[C@@H]1NC(=O)[C@H](C)NC(=O)[C@H](CC(N)=O)NC(=O)[C@H](CCc2ccccc2)NC(=O)[C@H](Cc2ccccc2)NC(=O)[C@H](CCCNC(=N)N)NC(=O)[C@@H]2CCCN2C(=O)[C@H]2CCCN2C1=O	> 100000 nM	< 20%	631 nM	< 20%	< 20%	> 100000 nM	250	< 20%	2.51 nM	–	–
N=C(N)NCCC[C@@H]1NC(=O)[C@@H]2CCCN2C(=O)[C@H]2CCCN2C(=O)[C@H](Cc2ccccc2)NC(=O)[C@H](CO)NC(=O)[C@H](CN)NC(=O)[C@H](CCc2ccccc2)NC(=O)[C@H](Cc2ccccc2)NC1=O	> 100000 nM	40%	63.1 nM	< 20%	< 20%	–	120	< 20%	0.631 nM	–	–
N=C(N)NCCC[C@@H]1NC(=O)[C@@H]2CCCN2C(=O)[C@H]2CCCN2C(=O)[C@H](Cc2ccccc2)NC(=O)[C@H](CO)NC(=O)[C@H](CC(N)=O)NC(=O)[C@H](CCc2ccccc2)NC(=O)[C@H](Cc2ccccc2)NC1=O	> 100000 nM	40%	316 nM	< 20%	< 20%	–	130	< 20%	2.51 nM	–	–
CCCC[C@@H]1NC(=O)[C@H](CO)NC(=O)[C@H](CC(N)=O)NC(=O)[C@H](Cc2ccccc2)NC(=O)[C@H](Cc2ccccc2)NC(=O)[C@H](CCCNC(=N)N)NC(=O)[C@@H]2CCCN2C(=O)[C@H]2CCCN2C1=O (cyclo(RFFNS[Nle][dP]P))	–	–	251 nM	< 20%	< 20%	2600 nM	79	-35%	3.16 nM	75%	–
CCCC[C@@H]1NC(=O)[C@H](C)NC(=O)[C@H](CCCNC(=N)N)NC(=O)[C@H](Cc2ccccc2)NC(=O)[C@H](Cc2ccccc2)NC(=O)[C@H](CCCNC(=N)N)NC(=O)[C@@H]2CCCN2C(=O)[C@H]2CCCN2C1=O (cyclo(RFFRA[Nle][dP]P))	> 100000 nM	< 20%	31.6 nM	< 20%	< 20%	> 100000 nM	46	< 20%	0.794 nM	–	–
CCCC[C@@H]1NC(=O)[C@H](CO)NC(=O)[C@H](CCCNC(=N)N)NC(=O)[C@H](Cc2ccccc2)NC(=O)[C@H](Cc2ccccc2)NC(=O)[C@H](CCCNC(=N)N)NC(=O)[C@@H]2CCCN2C(=O)[C@H]2CCCN2C1=O (cyclo(RFFRS[Nle][dP]P))	> 100000 nM	< 20%	79.4 nM	< 20%	< 20%	> 100000 nM	320	< 20%	0.251 nM	–	–
CCCC[C@@H]1NC(=O)[C@H](CO)NC(=O)[C@H](CN)NC(=O)[C@H](Cc2ccccc2)NC(=O)[C@H](Cc2ccccc2)NC(=O)[C@H](CCCNC(=N)N)NC(=O)[C@@H]2CCCN2C(=O)[C@H]2CCCN2C1=O (cyclo(RFF[Dap]S[Nle][dP]P))	> 100000 nM	< 20%	316 nM	< 20%	< 20%	> 100000 nM	430	< 20%	0.794 nM	–	–
CCCC[C@@H]1NC(=O)[C@H](CO)NC(=O)[C@H](CC(N)=O)NC(=O)[C@H](CCc2ccccc2)NC(=O)[C@H](Cc2ccccc2)NC(=O)[C@H](CCCNC(=N)N)NC(=O)[C@@H]2CCCN2C(=O)[C@H]2CCCN2C1=O (cyclo(RF[hPhe]NS[Nle][dP]P))	> 100000 nM	< 20%	501 nM	< 20%	< 20%	> 100000 nM	790	< 20%	0.631 nM	–	3 to 6
C[C@@H]1NC(=O)[C@H](CCCNC(=N)N)NC(=O)[C@H](CCc2ccccc2)NC(=O)[C@H](Cc2ccccc2)NC(=O)[C@H](CCCNC(=N)N)NC(=O)[C@@H]2CCCN2C(=O)[C@H]2CCCN2C(=O)[C@H](Cc2ccccc2)NC1=O (cyclo(RF[hPhe]RAF[dP]P))	> 100000 nM	25%	10 nM	< 20%	< 20%	–	8	< 20%	1.26 nM	–	–
CCCC[C@@H]1NC(=O)[C@H](C)NC(=O)[C@H](CCCNC(=N)N)NC(=O)[C@H](CCc2ccccc2)NC(=O)[C@H](Cc2ccccc2)NC(=O)[C@H](CCCNC(=N)N)NC(=O)[C@@H]2CCCN2C(=O)[C@H]2CCCN2C1=O (cyclo(RF[hPhe]RA[Nle][dP]P))	> 100000 nM	< 20%	31.6 nM	< 20%	< 20%	> 100000 nM	19	< 20%	1.58 nM	–	–
N=C(N)NCCC[C@@H]1NC(=O)[C@H](CCc2ccccc2)NC(=O)[C@H](Cc2ccccc2)NC(=O)[C@H](CCCNC(=N)N)NC(=O)[C@@H]2CCCN2C(=O)[C@H]2CCCN2C(=O)[C@H](Cc2ccccc2)NC(=O)[C@H](CO)NC1=O (cyclo(RF[hPhe]RSF[dP]P))	> 100000 nM	30%	20 nM	< 20%	< 20%	–	13	< 20%	1.58 nM	–	–
CCCC[C@@H]1NC(=O)[C@H](CO)NC(=O)[C@H](CCCNC(=N)N)NC(=O)[C@H](CCc2ccccc2)NC(=O)[C@H](Cc2ccccc2)NC(=O)[C@H](CCCNC(=N)N)NC(=O)[C@@H]2CCCN2C(=O)[C@H]2CCCN2C1=O (cyclo(RF[hPhe]RS[Nle][dP]P))	> 100000 nM	–	12.6 nM	< 20%	< 20%	400 nM	37	< 20%	0.316 nM	–	–
CCCC[C@@H]1NC(=O)[C@H](C)NC(=O)[C@H](CN)NC(=O)[C@H](CCc2ccccc2)NC(=O)[C@H](Cc2ccccc2)NC(=O)[C@H](CCCNC(=N)N)NC(=O)[C@@H]2CCCN2C(=O)[C@H]2CCCN2C1=O (cyclo(RF[hPhe][Dap]A[Nle][dP]P))	> 100000 nM	< 20%	200 nM	< 20%	< 20%	> 100000 nM	250	< 20%	0.794 nM	–	–

— ChEMBL document CHEMBL4145669 (J Med Chem, 2018)
